From ChEMBL document CHEMBL4400549, “DPD-Inspired Discovery of Novel LsrK Kinase Inhibitors: An Opportunity To Fight Antimicrobial Resistance” (J Med Chem, 2019)

biological target: T1, Autoinducer-2 kinase (Salmonella typhimurium (strain LT2 / SGSC1412 / ATCC 700720)) (UniProt Q8ZKQ6); test: Inhibition of Salmonella typhimurium LsrK expressed in Escherichia coli MET1158 at 200 uM using (S)-DPD as substrate after 15 mins by Kinase Glo luminescence assay relative to control; conditions: Salmonella enterica subsp. enterica serovar Typhimurium
T1 sequence (whole entry): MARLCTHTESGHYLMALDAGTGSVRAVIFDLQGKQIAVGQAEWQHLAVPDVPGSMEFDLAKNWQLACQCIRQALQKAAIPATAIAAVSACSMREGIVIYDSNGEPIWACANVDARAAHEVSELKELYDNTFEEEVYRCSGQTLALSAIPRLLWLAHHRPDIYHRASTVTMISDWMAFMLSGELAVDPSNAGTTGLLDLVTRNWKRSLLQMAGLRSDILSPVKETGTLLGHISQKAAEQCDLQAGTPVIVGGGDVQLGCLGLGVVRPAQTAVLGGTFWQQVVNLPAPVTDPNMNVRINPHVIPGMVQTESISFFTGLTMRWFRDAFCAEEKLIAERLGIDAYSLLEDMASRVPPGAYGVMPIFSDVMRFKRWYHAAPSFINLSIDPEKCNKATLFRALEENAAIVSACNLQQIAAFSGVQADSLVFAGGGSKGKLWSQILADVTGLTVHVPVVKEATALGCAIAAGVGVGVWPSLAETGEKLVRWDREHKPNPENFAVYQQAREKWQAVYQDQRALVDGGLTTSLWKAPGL
Method in brief: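 Compound at 200 µM in triplicate with 300 nM LsrK, 300 µM (S)-DPD and 100 µM ATP in 25 mM triethanolamine pH 7.4, 200 µM MgCl2, 0.1 mg/mL BSA; 15 min incubation, then Kinase Glo reagent; luminescence read after 30 min; percent inhibition.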

Compound | inhibition
Cc1nc(-c2ccccc2)cc(C(O)CO)n1 (stereo not given) | 0.22%
Cn1nc(-c2ccco2)cc1C(O)CO (stereo not given) | 0%
OCC(O)c1cc(C2CC2)n[nH]1 (stereo not given) | 0%
Cn1nc(C2CC2)cc1C(O)CO (stereo not given) | 0%
OCC(O)c1cc(-c2cccs2)n[nH]1 (stereo not given) | 0%
OCC(O)c1cc(-c2ccccc2)nc(C2CC2)n1 (stereo not given) | 24.5%
OCC(O)c1cc2ccc(O)cc2cn1 (stereo not given) | 1.67%
Cc1nc2cnc(C(O)CO)cc2s1 (stereo not given) | 0.1%
Cn1nc(-c2ccccc2)cc1C1COC2(CCOCC2)O1 (stereo not given) | 31.1%
OCC(O)c1cc(C2CC2)nc(-c2ccccn2)n1 (stereo not given) | 2.94%
OCC(O)c1cc2ccccc2cn1 (stereo not given) | 0.48%
OCC(O)c1cc(-c2cccs2)nc(-c2cccc(F)c2)n1 (stereo not given) | 19.8%
OCC(O)c1cc2ccoc2cn1 (stereo not given) | 2.07%
OCC(O)c1cc(-c2ccccc2)n[nH]1 (stereo not given) | 0%
Cc1nc(-c2ccccc2)cc(C(O)CO)c1C(=O)O (stereo not given) | 0.81%
Cn1nc(-c2cc(F)cc(Cl)c2)cc1C1COC2(CCCCC2)O1 (stereo not given) | 4.42%
Cn1nc(C2CCCC2)cc1C1COC2(CCCCC2)O1 (stereo not given) | 0%
OCC(O)c1cc(-c2ccco2)n[nH]1 (stereo not given) | 0%
CC(=O)N1CCC2(CC1)OCC(c1cc(-c3ccccc3)nn1C)O2 (stereo not given) | 2.07%
CC(C)c1cc(C(O)CO)[nH]n1 (stereo not given) | 0%
OCC(O)c1cc(C23CC4CC(CC(C4)C2)C3)n[nH]1 (stereo not given) | 0%
Cn1nc(-c2cccs2)cc1C(O)CO (stereo not given) | 0%
Cn1nc(C2CCCCC2)cc1C1COC2(CCCCC2)O1 (stereo not given) | 1.51%

Compound | inhibition
Cn1nc(-c2ccon2)cc1C1COC2(CCCCC2)O1 (stereo not given) | 9.83%
Cn1nc(-c2cccs2)cc1C1COC2(CCCCC2)O1 (stereo not given) | 0%
OCC(O)c1cc(C2CCCC2)n[nH]1 (stereo not given) | 0%
OCC(O)c1cc2c(F)cccc2cn1 (stereo not given) | 0.65%
Cn1nc(-c2ccco2)cc1C1COC2(CCCCC2)O1 (stereo not given) | 51.6%
Cn1nc(C23CC4CC(CC(C4)C2)C3)cc1C1COC2(CCCCC2)O1 (stereo not given) | 0%
Cn1nc(C2CCCC2)cc1C(O)CO (stereo not given) | 0%
OCC(O)c1cc(C2CC2)nc(-c2ccccc2)n1 (stereo not given) | 21.6%
OCC(O)c1cc2ccsc2cn1 (stereo not given) | 0.17%
Cn1nc(C23CC4CC(CC(C4)C2)C3)cc1C(O)CO (stereo not given) | 0%
Cn1nc(-c2ccccc2)cc1C(O)CO (stereo not given) | 0%
CC(C)c1cc(C(O)CO)n(C)n1 (stereo not given) | 0%
CN(C)c1ccc(-c2cc(C3COC4(CCCCC4)O3)n(C)n2)cc1 (stereo not given) | 0.19%
c1c(C23CC4CC(CC(C4)C2)C3)n[nH]c1C1COC2(CCCCC2)O1 (stereo not given) | 0%
Cc1cc(-c2ccccc2)nn1C | 2.01%
c1csc(-c2cc(C3COC4(CCCCC4)O3)[nH]n2)c1 (stereo not given) | 26.5%
Cc1nc2cc(C3COC4(CCCCC4)O3)ncc2s1 (stereo not given) | 6.32%
CCCc1nc(-c2cccs2)cc(C(O)CO)n1 (stereo not given) | 47.8%
CC(C)c1cc(C2COC3(CCCCC3)O2)n(C)n1 (stereo not given) | 0%
Cc1ccc2cnc(C(O)CO)cc2c1 (stereo not given) | 0.4%
CC(C)c1cc(C2COC3(CCCCC3)O2)[nH]n1 (stereo not given) | 7.14%
Cc1nc(C2CC2)cc(C(O)CO)c1C(=O)O (stereo not given) | 1.33%

Second part, the compound after the results:

inhibition | Compound
0% | c1c(C2CCCC2)n[nH]c1C1COC2(CCCCC2)O1 (stereo not given)
0% | Cn1nc(-c2ccccc2)cc1C1COC2(CCCCCC2)O1 (stereo not given)
6.26% | Cc1nc(C2CC2)cc(C2COC3(CCCCC3)O2)c1C(=O)O (stereo not given)
0.1% | CCOC(=O)c1c(C2COC3(CCCCC3)O2)cc(-c2ccccc2)nc1C (stereo not given)
1.76% | Fc1cccc2cnc(C3COC4(CCCCC4)O3)cc12 (stereo not given)
0.2% | Fc1cccc(-c2nc(-c3cccs3)cc(C3COC4(CCCCC4)O3)n2)c1 (stereo not given)
14.9% | c1ccc2cc(C3COC4(CCCCC4)O3)ncc2c1 (stereo not given)
21.2% | c1ccc(-c2nc(C3CC3)cc(C3COC4(CCCCC4)O3)n2)nc1 (stereo not given)
1.47% | c1c(C2CC2)n[nH]c1C1COC2(CCCCC2)O1 (stereo not given)
5.56% | Cn1nc(-c2ccccc2)cc1C1COC2(CCCC2)O1 (stereo not given)
0% | c1ccc(-c2cc(C3COC4(CCCCC4)O3)n(-c3ccccc3)n2)cc1 (stereo not given)
0% | CCn1nc(-c2ccccc2)cc1C1COC2(CCCCC2)O1 (stereo not given)
0.96% | CCCc1nc(-c2cccs2)cc(C2COC3(CCCCC3)O2)n1 (stereo not given)
28.6% | Oc1ccc2cc(C3COC4(CCCCC4)O3)ncc2c1 (stereo not given)
78% | Cn1nc(-c2ccccc2)cc1C1COC2(CCCCC2)O1 (stereo not given)
0.36% | CCOC(=O)c1c(C2COC3(CCCCC3)O2)cc(C2CC2)nc1C (stereo not given)
4.38% | Cn1nc(-c2cc3ccccc3[nH]2)cc1C1COC2(CCCCC2)O1 (stereo not given)

inhibition | Compound
5.75% | c1cc2cc(C3COC4(CCCCC4)O3)ncc2o1 (stereo not given)
0% | Cn1nc(C2CC2)cc1C1COC2(CCCCC2)O1 (stereo not given)
15.2% | c1ccc(-c2cc(C3COC4(CCCCC4)O3)nc(C3CC3)n2)cc1 (stereo not given)
53.6% | c1ccc(-c2cc(C3COC4(CCCCC4)O3)[nH]n2)cc1 (stereo not given)
9.41% | Cc1nc(-c2ccccc2)cc(C2COC3(CCCCC3)O2)n1 (stereo not given)
1.66% | Cc1ccc2cnc(C3COC4(CCCCC4)O3)cc2c1 (stereo not given)
0% | Cn1nc(-c2cccc(C#N)c2)cc1C1COC2(CCCCC2)O1 (stereo not given)
0% | CC(C)n1nc(-c2ccccc2)cc1C1COC2(CCCCC2)O1 (stereo not given)
0% | Cc1nc(-c2ccccc2)cc(C2COC3(CCCCC3)O2)c1C(=O)O (stereo not given)
0.76% | c1ccc(-c2nc(C3CC3)cc(C3COC4(CCCCC4)O3)n2)cc1 (stereo not given)
0% | c1ccc(-c2cc(C3COC4(CCCCC4)O3)n(C3CC3)n2)cc1 (stereo not given)
0% | c1ccc(-c2cc(C3COC4(CCCCC4)O3)n(C3CCCC3)n2)cc1 (stereo not given)
43.5% | c1coc(-c2cc(C3COC4(CCCCC4)O3)[nH]n2)c1 (stereo not given)
4.92% | Cn1nc(-c2cccnc2)cc1C1COC2(CCCCC2)O1 (stereo not given)
0% | N#CCCn1nc(-c2ccccc2)cc1C1COC2(CCCCC2)O1 (stereo not given)
1.07% | Cc1cccc(-c2cc(C3COC4(CCCCC4)O3)n(C)n2)c1 (stereo not given)
11.1% | c1cc2cc(C3COC4(CCCCC4)O3)ncc2s1 (stereo not given)

biological target: T2, Autoinducer-2 kinase (Salmonella typhimurium (strain LT2 / SGSC1412 / ATCC 700720), UniProt Q8ZKQ6); test: Inhibition of Salmonella typhimurium LsrK expressed in Escherichia coli MET1158 using (S)-DPD as substrate after 15 mins by Kinase Glo luminescence assay; set-up: species or system Salmonella enterica subsp. enterica serovar Typhimurium; conditions: not given
T2 sequence (Q8ZKQ6 whole entry): T1 sequence (whole entry)
Method in brief: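 Dose-response at 6 concentrations (25–500 µM); 300 nM LsrK, 300 µM (S)-DPD, 100 µM ATP in 25 mM triethanolamine pH 7.4, 200 µM MgCl2, 0.1 mg/mL BSA plus Triton X-100; 15 min, Kinase Glo readout after 30 min; IC50 by four-parameter logistic fit; mean ±SD of two independent experiments (n = 4).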

IC50 | Compound
119 µM | Cn1nc(-c2ccccc2)cc1C1COC2(CCCCC2)O1 (stereo not given)
284 µM | Cn1nc(-c2ccco2)cc1C1COC2(CCCCC2)O1 (stereo not given)
475 µM | c1ccc(-c2cc(C3COC4(CCCCC4)O3)[nH]n2)cc1 (stereo not given)
384 µM | c1coc(-c2cc(C3COC4(CCCCC4)O3)[nH]n2)c1 (stereo not given)

biological target: Glycerol kinase (Escherichia coli (strain K12)) (UniProt P0A6F3); test: Inhibition of Escherichia coli K12 glycerokinase at 25 to 500 uM using glycerol as substrate after 15 mins by Kinase Glo luminescence assay; conditions: Escherichia coli K-12
Sequence (P0A6F3 whole entry): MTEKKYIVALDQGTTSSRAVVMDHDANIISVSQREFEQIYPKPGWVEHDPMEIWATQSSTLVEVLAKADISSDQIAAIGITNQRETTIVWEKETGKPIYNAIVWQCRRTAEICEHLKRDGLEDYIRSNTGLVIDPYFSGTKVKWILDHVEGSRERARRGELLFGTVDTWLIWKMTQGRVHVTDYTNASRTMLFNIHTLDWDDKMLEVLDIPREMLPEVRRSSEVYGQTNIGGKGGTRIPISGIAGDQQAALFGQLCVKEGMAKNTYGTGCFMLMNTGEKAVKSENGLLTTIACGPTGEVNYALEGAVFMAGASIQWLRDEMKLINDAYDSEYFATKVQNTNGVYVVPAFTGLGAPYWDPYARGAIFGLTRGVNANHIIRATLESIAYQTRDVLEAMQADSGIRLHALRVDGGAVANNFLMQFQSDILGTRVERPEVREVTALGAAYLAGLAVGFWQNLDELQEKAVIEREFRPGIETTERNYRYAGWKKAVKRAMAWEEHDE
Method in brief: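 E. coli glycerokinase 0.3 U/mL with 300 µM glycerol, then 100 µM ATP; run as the LsrK protocol (triethanolamine pH 7.4 buffer, 15 min incubation, Kinase Glo luminescence read after 30 min).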

inhibition | Compound
Dose-dependent effect | Cn1nc(-c2ccco2)cc1C1COC2(CCCCC2)O1 (stereo not given)
Dose-dependent effect | c1coc(-c2cc(C3COC4(CCCCC4)O3)[nH]n2)c1 (stereo not given)
